From article PMC9321909 (British Journal of Haematology, 2022)
“Also recorded” adds a separate entry of the source.

Assays:
[1] = Safety: treatment-emergent adverse events, NCI CTCAE v4.03; assay type: in vivo, human (Chinese patients)
In short: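 Patients took oral test compound at 320 mg QD or 160 mg BID until progression or unacceptable toxicity. AEs were graded per NCI CTCAE v4.03, and treatment-emergent AEs were summarized. AEs of special interest included haemorrhage, atrial fibrillation/flutter, hypertension, second primary malignancies, tumour lysis syndrome, infections and cytopenias. Percentages use patients receiving ≥1 dose as the denominator.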

[2] = assay type: in vivo, human (Chinese patients)

C=CC(=O)N1CCC([C@@H]2CCNc3c(C(N)=O)c(-c4ccc(Oc5ccccc5)cc4)nn32)CC1 [zanubrutinib]
Anaemia, TEAE any grade ([1]; 160 mg BID (n = 34)): 12 (35.3) n (%)
Anaemia, grade ≥ 3 TEAE ([1]; 160 mg BID (n = 34)): 4 (11.8) n (%)
Atrial fibrillation/flutter, any grade TEAE of special interest ([1]; 160 mg BID (n = 34)): 0 (0.0) n (%)
Cough, TEAE any grade ([1]; 160 mg BID (n = 34)): 5 (14.7) n (%)
Cytopenias: Anaemia, any grade TEAE of special interest ([1]; 160 mg BID (n = 34)): 14 (41.2) n (%)
Cytopenias: Neutropenia, any grade TEAE of special interest ([1]; 160 mg BID (n = 34)): 18 (52.9) n (%)
Cytopenias: Thrombocytopenia, any grade TEAE of special interest ([1]; 160 mg BID (n = 34)): 9 (26.5) n (%)
Haemorrhage, any grade TEAE of special interest ([1]; 160 mg BID (n = 34)): 11 (32.4) n (%)
Hematuria, TEAE any grade ([1]; 160 mg BID (n = 34)): 6 (17.6) n (%)
Hypertension, any grade TEAE of special interest ([1]; 160 mg BID (n = 34)): 0 (0.0) n (%)
Hyperuricemia, TEAE any grade ([1]; 160 mg BID (n = 34)): 6 (17.6) n (%)
Infections, any grade TEAE of special interest ([1]; 160 mg BID (n = 34)): 19 (55.9) n (%)
Major haemorrhage, any grade TEAE of special interest ([1]; 160 mg BID (n = 34)): 1 (2.9) n (%)
Neutropenia, grade ≥ 3 TEAE ([1]; 160 mg BID (n = 34)): 4 (11.8) n (%)
Neutrophil count decreased, TEAE any grade ([1]; 160 mg BID (n = 34)): 17 (50.0) n (%)
Neutrophil count decreased, grade ≥ 3 TEAE ([1]; 160 mg BID (n = 34)): 6 (17.6) n (%)
Patients with ≥1 TEAE of special interest, any grade ([1]; 160 mg BID (n = 34)): 30 (88.2) n (%)
Patients with ≥1 any‐grade TEAE ([1]; 160 mg BID (n = 34)): 33 (97.1) n (%)
Patients with ≥1 grade 3 or higher TEAE ([1]; 160 mg BID (n = 34)): 18 (52.9) n (%)
Platelet count decreased, TEAE any grade ([1]; 160 mg BID (n = 34)): 8 (23.5) n (%)
Platelet count decreased, grade ≥ 3 TEAE ([1]; 160 mg BID (n = 34)): 1 (2.9) n (%)
Pneumonia, TEAE any grade ([1]; 160 mg BID (n = 34)): 6 (17.6) n (%)
Pneumonia, grade ≥ 3 TEAE ([1]; 160 mg BID (n = 34)): 3 (8.8) n (%)
Rash, TEAE any grade ([1]; 160 mg BID (n = 34)): 8 (23.5) n (%)
Second primary malignancies, any grade TEAE of special interest ([1]; 160 mg BID (n = 34)): 0 (0.0) n (%)
Thrombocytopenia, grade ≥ 3 TEAE ([1]; 160 mg BID (n = 34)): 1 (2.9) n (%)
Tumour lysis syndrome, any grade TEAE of special interest ([1]; 160 mg BID (n = 34)): 0 (0.0) n (%)
Upper respiratory tract infection, TEAE any grade ([1]; 160 mg BID (n = 34)): 10 (29.4) n (%)
Upper respiratory tract infection, grade ≥ 3 TEAE ([1]; 160 mg BID (n = 34)): 2 (5.9) n (%)
Weight increased, TEAE any grade ([1]; 160 mg BID (n = 34)): 5 (14.7) n (%)
White blood cell count decreased, TEAE any grade ([1]; 160 mg BID (n = 34)): 11 (32.4) n (%)
White blood cell count decreased, grade ≥ 3 TEAE ([1]; 160 mg BID (n = 34)): 1 (2.9) n (%)
White blood cell count increased, grade ≥ 3 TEAE ([1]; 160 mg BID (n = 34)): 2 (5.9) n (%)
Anaemia, TEAE any grade ([1]; 320 mg QD (n = 10)): 4 (40.0) n (%)
Anaemia, grade ≥ 3 TEAE ([1]; 320 mg QD (n = 10)): 1 (10.0) n (%)
Atrial fibrillation/flutter, any grade TEAE of special interest ([1]; 320 mg QD (n = 10)): 0 (0.0) n (%)
Cough, TEAE any grade ([1]; 320 mg QD (n = 10)): 3 (30.0) n (%)
Cytopenias: Anaemia, any grade TEAE of special interest ([1]; 320 mg QD (n = 10)): 4 (40.0) n (%)
Cytopenias: Neutropenia, any grade TEAE of special interest ([1]; 320 mg QD (n = 10)): 7 (70.0) n (%)
Cytopenias: Thrombocytopenia, any grade TEAE of special interest ([1]; 320 mg QD (n = 10)): 3 (30.0) n (%)
Haemorrhage, any grade TEAE of special interest ([1]; 320 mg QD (n = 10)): 4 (40.0) n (%)
Hematuria, TEAE any grade ([1]; 320 mg QD (n = 10)): 3 (30.0) n (%)
Hypertension, any grade TEAE of special interest ([1]; 320 mg QD (n = 10)): 1 (10.0) n (%)
Hyperuricemia, TEAE any grade ([1]; 320 mg QD (n = 10)): 3 (30.0) n (%)
Infections, any grade TEAE of special interest ([1]; 320 mg QD (n = 10)): 7 (70.0) n (%)
Major haemorrhage, any grade TEAE of special interest ([1]; 320 mg QD (n = 10)): 0 (0.0) n (%)
Neutropenia, grade ≥ 3 TEAE ([1]; 320 mg QD (n = 10)): 0 (0.0) n (%)
Neutrophil count decreased, TEAE any grade ([1]; 320 mg QD (n = 10)): 7 (70.0) n (%)
Neutrophil count decreased, grade ≥ 3 TEAE ([1]; 320 mg QD (n = 10)): 5 (50.0) n (%)
Patients with ≥1 TEAE of special interest, any grade ([1]; 320 mg QD (n = 10)): 10 (100.0) n (%)
Patients with ≥1 any‐grade TEAE ([1]; 320 mg QD (n = 10)): 10 (100.0) n (%)
Patients with ≥1 grade 3 or higher TEAE ([1]; 320 mg QD (n = 10)): 6 (60.0) n (%)
Platelet count decreased, TEAE any grade ([1]; 320 mg QD (n = 10)): 2 (20.0) n (%)
Platelet count decreased, grade ≥ 3 TEAE ([1]; 320 mg QD (n = 10)): 1 (10.0) n (%)
Pneumonia, TEAE any grade ([1]; 320 mg QD (n = 10)): 3 (30.0) n (%)
Pneumonia, grade ≥ 3 TEAE ([1]; 320 mg QD (n = 10)): 0 (0.0) n (%)
Rash, TEAE any grade ([1]; 320 mg QD (n = 10)): 2 (20.0) n (%)
Second primary malignancies, any grade TEAE of special interest ([1]; 320 mg QD (n = 10)): 0 (0.0) n (%)
Thrombocytopenia, grade ≥ 3 TEAE ([1]; 320 mg QD (n = 10)): 1 (10.0) n (%)
Tumour lysis syndrome, any grade TEAE of special interest ([1]; 320 mg QD (n = 10)): 0 (0.0) n (%)
Upper respiratory tract infection, TEAE any grade ([1]; 320 mg QD (n = 10)): 5 (50.0) n (%)
Upper respiratory tract infection, grade ≥ 3 TEAE ([1]; 320 mg QD (n = 10)): 2 (20.0) n (%)
Weight increased, TEAE any grade ([1]; 320 mg QD (n = 10)): 3 (30.0) n (%)
White blood cell count decreased, TEAE any grade ([1]; 320 mg QD (n = 10)): 3 (30.0) n (%)
White blood cell count decreased, grade ≥ 3 TEAE ([1]; 320 mg QD (n = 10)): 1 (10.0) n (%)
White blood cell count increased, grade ≥ 3 TEAE ([1]; 320 mg QD (n = 10)): 1 (10.0) n (%)
Anaemia, TEAE any grade ([1]; Total (N = 44)): 16 (36.4) n (%)
Anaemia, grade ≥ 3 TEAE ([1]; Total (N = 44)): 5 (11.4) n (%)
Atrial fibrillation/flutter, any grade TEAE of special interest ([1]; Total (N = 44)): 0 (0.0) n (%)
Cough, TEAE any grade ([1]; Total (N = 44)): 8 (18.2) n (%)
Cytopenias: Anaemia, any grade TEAE of special interest ([1]; Total (N = 44)): 18 (40.9) n (%)
Cytopenias: Neutropenia, any grade TEAE of special interest ([1]; Total (N = 44)): 25 (56.8) n (%)
Cytopenias: Thrombocytopenia, any grade TEAE of special interest ([1]; Total (N = 44)): 12 (27.3) n (%)
Haemorrhage, any grade TEAE of special interest ([1]; Total (N = 44)): 15 (34.1) n (%)
Hematuria, TEAE any grade ([1]; Total (N = 44)): 9 (20.5) n (%)
Hypertension, any grade TEAE of special interest ([1]; Total (N = 44)): 1 (2.3) n (%)
Hyperuricemia, TEAE any grade ([1]; Total (N = 44)): 9 (20.5) n (%)
Infections, any grade TEAE of special interest ([1]; Total (N = 44)): 26 (59.1) n (%)
Major haemorrhage, any grade TEAE of special interest ([1]; Total (N = 44)): 1 (2.3) n (%)
Neutropenia, grade ≥ 3 TEAE ([1]; Total (N = 44)): 4 (9.1) n (%)
Neutrophil count decreased, TEAE any grade ([1]; Total (N = 44)): 24 (54.5) n (%)
Neutrophil count decreased, grade ≥ 3 TEAE ([1]; Total (N = 44)): 11 (25.0) n (%)
Patients with ≥1 TEAE of special interest, any grade ([1]; Total (N = 44)): 40 (90.9) n (%)
Patients with ≥1 any‐grade TEAE ([1]; Total (N = 44)): 43 (97.7) n (%)
Patients with ≥1 grade 3 or higher TEAE ([1]; Total (N = 44)): 24 (54.5) n (%)
Platelet count decreased, TEAE any grade ([1]; Total (N = 44)): 10 (22.7) n (%)
Platelet count decreased, grade ≥ 3 TEAE ([1]; Total (N = 44)): 2 (4.5) n (%)
Pneumonia, TEAE any grade ([1]; Total (N = 44)): 9 (20.5) n (%)
Pneumonia, grade ≥ 3 TEAE ([1]; Total (N = 44)): 3 (6.8) n (%)
Rash, TEAE any grade ([1]; Total (N = 44)): 10 (22.7) n (%)
Second primary malignancies, any grade TEAE of special interest ([1]; Total (N = 44)): 0 (0.0) n (%)
Thrombocytopenia, grade ≥ 3 TEAE ([1]; Total (N = 44)): 2 (4.5) n (%)
Tumour lysis syndrome, any grade TEAE of special interest ([1]; Total (N = 44)): 0 (0.0) n (%)
Upper respiratory tract infection, TEAE any grade ([1]; Total (N = 44)): 15 (34.1) n (%)
Upper respiratory tract infection, grade ≥ 3 TEAE ([1]; Total (N = 44)): 4 (9.1) n (%)
Weight increased, TEAE any grade ([1]; Total (N = 44)): 8 (18.2) n (%)
White blood cell count decreased, TEAE any grade ([1]; Total (N = 44)): 14 (31.8) n (%)
White blood cell count decreased, grade ≥ 3 TEAE ([1]; Total (N = 44)): 2 (4.5) n (%)
White blood cell count increased, grade ≥ 3 TEAE ([1]; Total (N = 44)): 3 (6.8) n (%)
AEs leading to dose reduction ([1]; all 44 patients): no AEs leading to dose reduction
neutrophil count decreased, most common adverse event (any grade) ([1]; all 44 patients): 54.5%
neutrophil count decreased, most common grade 3 or higher AE ([1]; all 44 patients): 25.0%
patients with AEs leading to dose interruption ([1]; all 44 patients): 18.2%
patients with AEs leading to treatment discontinuation ([1]; all 44 patients): 4.5%
reports of second primary malignancies, tumour lysis syndrome, atrial fibrillation/flutter ([1]; all 44 patients): no reports
grade of haemorrhagic events ([1]; all events except one non‐serious grade 3 purpura): grade 1–2; also recorded: grade 1 or 2
dose‐limiting toxicity (DLT) events ([1]; part I, 160 mg BID and 320 mg QD): No DLT events
half-life ([2]; human, plasma, oral): 2.3 to 3.4 h
time of C max post dose ([2]; oral 160 mg and 320 mg doses): ~ 2 h
